Source: ChEMBL document CHEMBL4330069, “Boosting the efficacy of anti-MRSA β-lactam antibiotics via an easily accessible, non-cytotoxic and orally bioavailable FtsZ inhibitor” (Eur J Med Chem, 2019)
pIC50: −log10 of the molar value. ≈ marks a conversion by molar mass, not a printed value.

Columns and labels:
[1] = system: Staphylococcus aureus; experiment: Antibacterial activity against Staphylococcus aureus ATCC 29213 harboring FtsZ 128 mutation after 20 hrs; format: functional; conditions: ATCC 29213, 20 h
Summary of the method: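 Broth microdilution MIC per CLSI guidelines, compounds dissolved in DMSO. Resistant mutants were selected by serial passage of ATCC 29213 in LB at 37 °C with shaking at 250 rpm. Each 20 h culture started at half the MIC, and the concentration was doubled at each transfer. Growth inhibition was read by eye, in duplicate.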

[2] = system: L929; experiment: Cytotoxicity against mouse L929 cells by MTS assay; format: cell-based
Summary of the method: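 MTS assay on L929 mouse fibroblasts; IC50 reported as the average of three independent measurements.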

[3] = system: Staphylococcus aureus; experiment: Antibacterial activity against multidrug-resistant Staphylococcus aureus isolate 3411 by broth microdilution assay; format: functional
Summary of the method: (§1)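 Broth microdilution MIC per CLSI guidelines against clinical MRSA isolates, for β-lactams and test compound alone and in combination. Compounds were dissolved in DMSO. Growth was read by eye, in duplicate. FIC index = FIC(compound) + FIC(drug); synergy defined as FIC index ≤0.5.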

[4] = system: Staphylococcus aureus; experiment: Antibacterial activity against multidrug-resistant Staphylococcus aureus isolate 757 by broth microdilution assay; format: functional; summary of the method: as §1
[5] = system: Staphylococcus aureus; experiment: Antibacterial activity against multidrug-resistant Staphylococcus aureus isolate 2728 by broth microdilution assay; format: functional; summary of the method: as §1
[6] = system: Staphylococcus aureus; experiment: Antibacterial activity against multidrug-resistant Staphylococcus aureus isolate 1717 by broth microdilution assay; format: functional; summary of the method: as §1
[7] = system: Staphylococcus aureus; experiment: Antibacterial activity against multidrug-resistant Staphylococcus aureus isolate 2973 by broth microdilution assay; format: functional; summary of the method: as §1
[8] = system: Staphylococcus aureus; experiment: Synergistic antibacterial activity against multidrug-resistant Staphylococcus aureus isolate 2516 in presence of amoxicillin by broth microdilution assay; format: functional
Summary of the method: (§2)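 Clinical MRSA isolate panel; compound and β-lactam tested alone and in combination by CLSI broth microdilution, compounds dissolved in DMSO, growth inhibition scored by eye, run in duplicate. FIC index = FIC(compound) + FIC(drug), each the MIC in combination divided by the MIC alone; an index ≤ 0.5 was called synergy.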

[9] = system: Staphylococcus aureus; experiment: Synergistic antibacterial activity against multidrug-resistant Staphylococcus aureus isolate 3267 in presence of amoxicillin by broth microdilution assay; format: functional
Summary of the method: (§3)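 CLSI broth microdilution on clinical MRSA isolates. MICs were measured for the β-lactam alone, the test agent alone and the two combined. Compounds were dissolved in DMSO, and growth inhibition was scored by eye. FIC index is the sum, over both agents, of MIC in combination divided by MIC alone. An FIC index ≤0.5 was taken as synergy.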

[10] = system: Staphylococcus aureus; experiment: Synergistic antibacterial activity against multidrug-resistant Staphylococcus aureus isolate 358 in presence of amoxicillin by broth microdilution assay; format: functional
[11] = system: Staphylococcus aureus; experiment: Synergistic antibacterial activity against multidrug-resistant Staphylococcus aureus isolate 3580 in presence of amoxicillin by broth microdilution assay; format: functional
[12] = system: Staphylococcus aureus; experiment: Synergistic antibacterial activity against multidrug-resistant Staphylococcus aureus isolate 2490 in presence of methicillin by broth microdilution assay; format: functional; summary of the method: as §2
[13] = system: Staphylococcus aureus; experiment: Synergistic antibacterial activity against multidrug-resistant Staphylococcus aureus isolate 2901 in presence of methicillin by broth microdilution assay; format: functional; summary of the method: as §3
[14] = system: Staphylococcus aureus; experiment: Synergistic antibacterial activity against multidrug-resistant Staphylococcus aureus isolate 256 in presence of methicillin by broth microdilution assay; format: functional; summary of the method: as §3
[15] = system: Staphylococcus aureus; experiment: Synergistic antibacterial activity against multidrug-resistant Staphylococcus aureus isolate 3332 in presence of methicillin by broth microdilution assay; format: functional; summary of the method: as §3
[16] = system: Staphylococcus aureus; experiment: Synergistic antibacterial activity against multidrug-resistant Staphylococcus aureus isolate 1749 in presence of methicillin by broth microdilution assay; format: functional; summary of the method: as §2
[17] = system: Staphylococcus aureus; experiment: Synergistic antibacterial activity against multidrug-resistant Staphylococcus aureus isolate 1449 in presence of cloxacillin by broth microdilution assay; format: functional; summary of the method: as §2
[18] = system: Staphylococcus aureus; experiment: Synergistic antibacterial activity against multidrug-resistant Staphylococcus aureus isolate 1136 in presence of cefuroxime by broth microdilution assay; format: functional; summary of the method: as §2
[19] = system: Staphylococcus aureus; experiment: Synergistic antibacterial activity against multidrug-resistant Staphylococcus aureus isolate 417 in presence of meropenem by broth microdilution assay; format: functional
[20] = system: Staphylococcus aureus; experiment: Synergistic antibacterial activity against multidrug-resistant Staphylococcus aureus isolate 1136 in presence of meropenem by broth microdilution assay; format: functional; summary of the method: as §2
[21] = system: Staphylococcus aureus; experiment: Synergistic antibacterial activity against multidrug-resistant Staphylococcus aureus isolate 2895 in presence of meropenem by broth microdilution assay; format: functional; summary of the method: as §3
[22] = system: Staphylococcus aureus; experiment: Synergistic antibacterial activity against multidrug-resistant Staphylococcus aureus isolate 2973 in presence of meropenem by broth microdilution assay; format: functional; summary of the method: as §3
[23] = system: Staphylococcus aureus; experiment: Synergistic antibacterial activity against multidrug-resistant Staphylococcus aureus isolate 1136 assessed as fractional Inhibitory concentration index in presence of amoxicillin by broth microdilution assay; format: functional
Summary of the method: (§4)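 CLSI broth microdilution run on clinical MRSA isolates with each β-lactam alone, the test agent alone, and the two combined; agents dissolved in DMSO. Growth inhibition was read by eye. FIC index = FIC(compound) + FIC(β-lactam), where each FIC is the MIC in combination divided by the MIC alone. An index ≤0.5 was taken as synergy.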

[24] = system: Staphylococcus aureus; experiment: Synergistic antibacterial activity against multidrug-resistant Staphylococcus aureus isolate 757 assessed as fractional Inhibitory concentration index in presence of amoxicillin by broth microdilution assay; format: functional
[25] = system: Staphylococcus aureus; experiment: Synergistic antibacterial activity against multidrug-resistant Staphylococcus aureus isolate 2224 assessed as fractional Inhibitory concentration index in presence of amoxicillin by broth microdilution assay; format: functional; summary of the method: as §4
[26] = system: Staphylococcus aureus; experiment: Synergistic antibacterial activity against multidrug-resistant Staphylococcus aureus isolate 1136 assessed as fractional Inhibitory concentration index in presence of methicillin by broth microdilution assay; format: functional; summary of the method: as §4
[27] = system: Staphylococcus aureus; experiment: Synergistic antibacterial activity against multidrug-resistant Staphylococcus aureus isolate 2516 assessed as fractional Inhibitory concentration index in presence of methicillin by broth microdilution assay; format: functional; summary of the method: as §4
[28] = system: Staphylococcus aureus; experiment: Synergistic antibacterial activity against multidrug-resistant Staphylococcus aureus isolate 757 assessed as fractional Inhibitory concentration index in presence of methicillin by broth microdilution assay; format: functional
[29] = system: Staphylococcus aureus; experiment: Synergistic antibacterial activity against multidrug-resistant Staphylococcus aureus isolate 3411 assessed as fractional Inhibitory concentration index in presence of cloxacillin by broth microdilution assay; format: functional
[30] = system: Staphylococcus aureus; experiment: Synergistic antibacterial activity against multidrug-resistant Staphylococcus aureus isolate 2490 assessed as fractional Inhibitory concentration index in presence of cefuroxime by broth microdilution assay; format: functional; summary of the method: as §4
[31] = system: Staphylococcus aureus; experiment: Synergistic antibacterial activity against multidrug-resistant Staphylococcus aureus isolate 3580 assessed as fractional Inhibitory concentration index in presence of cefuroxime by broth microdilution assay; format: functional
[32] = system: Staphylococcus aureus; experiment: Synergistic antibacterial activity against multidrug-resistant Staphylococcus aureus isolate 85 assessed as fractional Inhibitory concentration index in presence of cefuroxime by broth microdilution assay; format: functional
[33] = system: Staphylococcus aureus; experiment: Synergistic antibacterial activity against multidrug-resistant Staphylococcus aureus isolate 3589 assessed as fractional Inhibitory concentration index in presence of meropenem by broth microdilution assay; format: functional
[34] = system: Staphylococcus aureus; experiment: Synergistic antibacterial activity against multidrug-resistant Staphylococcus aureus isolate 3332 assessed as fractional Inhibitory concentration index in presence of meropenem by broth microdilution assay; format: functional
[35] = Half life in Sprague-Dawley rat at 1 mg/kg, iv by UPLC-MS/MS analysis; format: ADME, organism-based; conditions: in vivo
Summary of the method: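 Male Sprague–Dawley rats (250-280 g) dosed IV at 1 mg/kg or by oral feeding at 50 mg/kg. Jugular blood taken from 5 to 420 min (IV) or 2 to 600 min (oral). Plasma proteins precipitated with methanol, then analysed by UPLC-MS/MS with positive ESI. Parameters from non-compartmental analysis.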

## CCCCCCCCCNc1ccc(F)c(C(N)=O)c1F
[1]
  MIC: 128 µg/mL (≈ 429 µM)
[2]
  pIC50: < 4.00
[3]
  MIC: 2 µg/mL (≈ 6.7 µM)
[4]
  MIC: 128 µg/mL (≈ 429 µM)
[5]
  MIC: 128 µg/mL (≈ 429 µM)
[6]
  MIC: 2 µg/mL (≈ 6.7 µM)
[7]
  MIC: 128 µg/mL (≈ 429 µM)
[8]
  MIC: 8 µg/mL
[9]
  MIC: 2 µg/mL
[10]
  MIC: 4 µg/mL
[11]
  MIC: 8 µg/mL
[12]
  MIC: 4 µg/mL
[13]
  MIC: 2 µg/mL
[14]
  MIC: 4 µg/mL
[15]
  MIC: 4 µg/mL
[16]
  MIC: 2 µg/mL
[17]
  MIC: 0.5 µg/mL
[18]
  MIC: 2 µg/mL
[19]
  MIC: 4 µg/mL
[20]
  MIC: 8 µg/mL
[21]
  MIC: 2 µg/mL
[22]
  MIC: 4 µg/mL
[23]
  fractional inhibitory concentration index (FICI): 1
[24]
  fractional inhibitory concentration index (FICI): 0.3
[25]
  fractional inhibitory concentration index (FICI): 0.2
[26]
  fractional inhibitory concentration index (FICI): 0.3
[27]
  fractional inhibitory concentration index (FICI): 0.2
[28]
  fractional inhibitory concentration index (FICI): 0.1
[29]
  fractional inhibitory concentration index (FICI): 0.5
[30]
  fractional inhibitory concentration index (FICI): 0.2
[31]
  fractional inhibitory concentration index (FICI): 0.1
[32]
  fractional inhibitory concentration index (FICI): 0.3
[33]
  fractional inhibitory concentration index (FICI): 1.5
[34]
  fractional inhibitory concentration index (FICI): 2.3
[35]
  half-life: 5.5 h
